PubChem BioAssay AID504382 (The Scripps Research Institute Molecular Screening Center, 2011)
Out of some 2,500 compounds screened, about 460 (18%) were called active.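 Rule for the calls: active = mean activation above a cutoff of low control average plus 3 SD from the earlier screen (cut at about 12% in these data); inactive = the rest.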 Only a sample is shown.

Assay: compound fluorescence interference without thin filaments, confirmation, artefact control for cardiac RTF calcium sensitizer project, biochemical (AID 504382)
Conditions: IANBD fluorescence interference counterscreen, buffer, EC20 Ca2+; at 7.2 µM; active compounds read high; scaled: EC20 calcium 0, EC100 calcium 100
Procedure, shortened: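 Medium: MOPS buffer, 190 mM, with KCl, MgCl2, EGTA, NTA, DTT, pH 7.20; Dosing: one dose of 7.2 µM, 0.7% DMSO; Probe or stimulus: calcium at EC20 level, 0.472 mM final; Incubation: 15 min, 25 °C; Evaluation: compound fluorescence interference relative to control well signal range; Signal: fluorescence, 480/540 nm.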

SMILES	fluorescence artifact activation
COC(=O)N1c2ccccc2CCc2ccccc21	1.49% (inactive)
O=C(NCc1ccco1)c1cccc2c1C(=O)c1ccc(N3CCCC3)cc1S2(=O)=O	0.41% (inactive)
O=C(Cc1nc2ccccc2[nH]c1=O)c1ccccc1	0.01% (inactive)
COc1ccc2nc(C)cc(NCc3ccc(F)cc3)c2c1	0.15% (inactive)
COc1ccc(C2CC(c3ccncc3)=NN2c2ccc(S(N)(=O)=O)cc2)cc1 (configuration not stated)	1.86% (inactive)
COc1ccc(OC)c(S(=O)(=O)N2CCC(C(=O)NCc3ccccn3)CC2)c1	1.09% (inactive)
Cc1cc(Cn2nc(C(=O)NCC3CC3)cc2-c2ccccc2)on1	0.04% (inactive)
Cc1ccccc1C(=O)NCCCc1ccccc1	0.02% (inactive)
COCCn1c(SCC(=O)Nc2ccc(NC(=O)c3ccco3)c(OC)c2)nc2ccccc2c1=O	1.13% (inactive)
COc1ccc(Cl)cc1NC(=O)CN(C)C(=O)COc1ccccc1F	0.35% (inactive)
CCSC1=NSC2=NC(=O)/C(=C\c3coc4ccccc4c3=O)C(=N)N12	24.5% (active)
CCOC(=O)c1c(=O)n(O)c2ccc(OC)cc2[n+]1[O-]	0.13% (inactive)
CCC(C)[C@H](NC(=O)N1CCC(C)CC1)C(=O)OC (some centres not stated)	-0.05% (inactive)
CCCCC1OC2(C)OC(=N)C1(C#N)C(C#N)(C#N)C2c1ccccc1 (configuration not stated)	0.23% (inactive)
COc1ccc(/C=C2\SC(=O)NC2=S)cc1OC	0.32% (inactive)
COc1ccc(/C=N/NC(=O)c2cccc([N+](=O)[O-])c2)cc1O	0.08% (inactive)
C[C@H](CO)NC(=O)[C@@H]1C[C@H]1[C@@H](NP(=O)(c1ccccc1)c1ccccc1)c1ccccc1	0.29% (inactive)
CCOC(=O)c1sc(N)c(C#N)c1COC(=O)CNC(=O)c1ccccc1	-0.01% (inactive)
COc1ccc(C2C(C(C)=O)=C(C)N=c3s/c(=C\c4cc(C)n(C)c4C)c(=O)n32)c(OC)c1 (configuration not stated)	4.81% (inactive)
Cc1cc2nc(/C(C#N)=C\c3ccc(-c4ccccc4C(=O)O)o3)[nH]c2cc1C	0.09% (inactive)
COc1cccc(OCCCn2cc(/C=C3/C(=N)N4C=C(C)SC4=NC3=O)c3ccccc32)c1	0.05% (inactive)
O=C(Cn1ncc2c3ccccc3n(Cc3cccc(Cl)c3)c2c1=O)NCC1CCCO1 (configuration not stated)	0.38% (inactive)
Cc1cc(C)c[n+](-c2[nH]c(=O)sc2/C=N/NC([S-])=Nc2ccccc2)c1	0.17% (inactive)

SMILES	fluorescence artifact activation
COc1ccc(-n2c(C)cc(/C=C3\SC(=S)N(Cc4ccco4)C3=O)c2C)cc1	91.9% (active)
Cc1cccc(C)c1-n1c(C)nn(-c2ncc(C(F)(F)F)cc2Cl)c1=O	0.09% (inactive)
CC(C)(C)NC(=O)CSc1nnc(-c2ccccn2)n1-c1ccccc1	0.09% (inactive)
CC[n+]1c(/C=C/N(C)c2ccccc2)oc2ccccc21	-0.02% (inactive)
CCOC(=O)c1c(NC(=S)N2CCN(C)CC2)sc2c1CCN(C(=O)OCC)C2	1.28% (inactive)
CC(C)(C)C(=O)/C=c1\s/c(=C\c2ccc(-c3ccc([N+](=O)[O-])cc3)o2)c(=O)n1CC(=O)NC(N)=O	7.12% (inactive)
CN1CCN(/N=C/c2ccc(OCc3ccccc3)cc2)CC1	107% (active)
CS(=O)(=O)Nc1nc2n(n1)C(c1ccccc1)C=C(c1ccc(Br)cc1)N2 (configuration not stated)	13% (active)
O=C(O)c1ccccc1CSc1nnnn1-c1ccccc1	13.5% (active)
Cc1cc(C)c2c(SC(C)C)nc(N)nc2n1	5.3% (inactive)
Cc1cc(S(=O)(=O)Cc2noc(-c3c(C)noc3C)n2)c(C)cc1Cl	-0.02% (inactive)
CNc1ccc2c3c(cccc13)C(=O)N(C)C2=O	40.8% (active)
CCN(CC)c1ccc(/C=C(\C#N)C(=O)NCc2ccccc2)cc1	13.8% (active)
CCOC(=O)c1[nH]cnc1C(=O)Nc1ccccn1	0.74% (inactive)
CCc1cccc2cc3c(N)c(C(=O)Nc4ccc(S(=O)(=O)N5CCCC5)cc4)sc3nc12	6.55% (inactive)
CC(C)CSC1=NSC2=NC(=O)/C(=C\c3coc4ccccc4c3=O)C(=N)N12	12.7% (active)
Cc1ccc(CNC(=O)CCn2cc(-c3ccc(C)cc3)nc2-c2ccncc2)cc1	18.1% (active)
COc1c(O)cccc1-c1nnn(CCC(=O)OCC(=O)c2ccccc2)n1	10.9% (inactive)
O=C(N/N=C/c1cccc([N+](=O)[O-])c1)c1cnccn1	-0.02% (inactive)
Oc1[nH]c2ccccc2c1N=Nc1ccccc1F	-0.02% (inactive)
O=C(Cc1ccc(NC(=O)C2CCCN(C(=O)C3CCCCC3)C2)cc1)Nc1cccc(C(=O)N2CCCC2)c1 (configuration not stated)	0.41% (inactive)
CCN(CC)c1ccc(/C=C(/C#N)c2nc3ccccc3[nH]2)c(OC(C)C)c1	41.8% (active)
COc1ccc(-n2c(O)c(/C=N/NS(=O)(=O)c3ccc(C)cc3)c3ccccc3c2=O)cc1OC	12.8% (active)

SMILES	fluorescence artifact activation
Cc1ncn(C23CC4CC(CC(C4)C2)C3)n1	0% (inactive)
C/C(=N\NC(=O)c1cc2c(s1)CCC(C)C2)c1ccc[nH]1 (configuration not stated)	0.04% (inactive)
COc1ccc(-c2ccc(C3C(C#N)=C(N)Oc4n[nH]c(C)c43)o2)cc1 (configuration not stated)	14.3% (active)
O=C1N(c2cccc(Cl)c2)C(c2ccccc2)N2CCCN12 (configuration not stated)	-0.04% (inactive)
COc1ccc(/C=N/NC(=O)C(Cc2c[nH]c3ccccc23)NC(=O)OCC(C)C)cc1[N+](=O)[O-] (configuration not stated)	0.1% (inactive)
Nc1nc(NCc2ccco2)nc(N2CCCCCC2)c1[N+](=O)[O-]	1.86% (inactive)
COc1cc(/C=C/C=C2/CC/C(=C/C=C/c3ccc(O)c(OC)c3)C2=O)ccc1O	7.81% (inactive)
Cc1cc(=O)n2nc(N3CCCC3C(=O)Nc3ccc(C(C)C)cc3)sc2n1 (configuration not stated)	166% (active)
Cc1cc[n+](-c2[nH]c(=O)sc2/C=N/NC([S-])=Nc2ccccc2)cc1	1.49% (inactive)
CN1c2ccccc2C(O)=C(C(=S)Nc2ccc(F)c(Cl)c2)S1(=O)=O	13.6% (active)
Cc1ccc([N+](=O)[O-])c(OCCCN2C(=O)NC(C)(C)C2=O)c1	0.02% (inactive)
CN(C)c1ccc(C2C=C(c3ccc(Cl)cc3OC(F)F)Nc3ncnn32)cc1 (configuration not stated)	28.8% (active)
O=C(O)c1ccc(-n2c(/C=C/c3cccc([N+](=O)[O-])c3)nc3ccccc3c2=O)cc1	0.47% (inactive)
c1ccc2c(c1)CN1CCCC1=N2	-0.08% (inactive)
COC(=O)C1=COC(C)C2CN3CCc4c([nH]c5ccccc45)C3CC12 (configuration not stated)	1.05% (inactive)
NS(=O)(=O)c1ccc(N2N=C(c3ccccc3)CC2c2ccccc2)cc1 (configuration not stated)	15.1% (active)
O=C1CCNc2ccc(-c3ccccc3)cc21	0.1% (inactive)
C[C@H](CO)N1C[C@H](C)[C@@H](CN(C)C(=O)Nc2ccccc2)Oc2ccc(NC(=O)Nc3ccc4c(c3)OCO4)cc2C1=O	-0.07% (inactive)
O=C(CSc1nc2cc(Cl)ccc2s1)c1cc2ccccc2o1	39.2% (active)
C#CCOCCOCCOCCNc1nc(N2CCN(C(=O)CCCCCCCCCCNC(=O)[C@@H](CCSC)n3cc(CCO)nn3)CC2)nc(N2CCN(C(=O)CCCCCCCCCCNC(=O)[C@H](CCSC)n3cc(CCO)nn3)CC2)n1	0.15% (inactive)
CCOC(=O)C1=C(C)N=c2s/c(=C/c3ccc(OCC(=O)O)cc3)c(=O)n2C1c1ccc(SC)cc1 (configuration not stated)	0.15% (inactive)
CC/C(=N/Nc1cccc(C)c1)c1cnnc(SC)n1	3.63% (inactive)
COc1ccc(C(=O)c2sc3nc(-c4ccccc4)ccc3c2N)cc1	21.8% (active)

SMILES	fluorescence artifact activation
COc1ccc(Cl)cc1-c1nc(SCC(=O)NC(C)C)n[nH]1	0.53% (inactive)
COC(=O)c1[nH]c2ccc(C)cc2c1NC(=O)C(C)N1CCN(C2CCCCC2)CC1 (configuration not stated)	0.08% (inactive)
CN(C)c1ccc(/C=C/C(=O)c2ccc(O)cc2)cc1	-0.03% (inactive)
Cc1nn(-c2ccccc2)c(Cl)c1C(=O)NC1CCCCC1	4.56% (inactive)
COc1cccc2c1OC1(C)CC2NC(=O)N1Cc1ccccc1 (configuration not stated)	1.11% (inactive)
CCOC(=O)/C(=C/C=C1\Sc2cc(OCC)c(OCC)cc2N1CC)C(C)=O	5.45% (inactive)
O=C(COC(=O)C1CC2C=CC1C2)Nc1cccc(S(=O)(=O)N2CCCCCC2)c1 (configuration not stated)	-0.04% (inactive)
Cc1ccc(CSc2nnc(SCC(=O)N/N=C/c3ccccc3OCC(=O)O)s2)cc1	4.19% (inactive)
COc1cc(NC(=O)[C@@H]2CCCN2S(=O)(=O)c2cccc3cccnc23)cc(OC)c1OC	0.18% (inactive)
COCCNC(=O)[C@H]1C[C@@H]1[C@H](NP(=O)(c1ccccc1)c1ccccc1)c1ccccc1	1400% (active)
Cc1ccc2[nH]cc(/C=C/c3cc[n+](C)cc3)c2c1	-0.07% (inactive)
CCN(CC)c1ccc(/C=C(/C#N)C(=O)NC(C)C)o1	0.06% (inactive)
CN1CC=C2C(C#N)=C(N)C(C#N)(C#N)[C@H](c3cccc(Cl)c3)C2C1 (some centres not stated)	10.2% (inactive)
O=C(CSC1CC(=O)N(c2ccc(C(=O)O)cc2)C1=O)Nc1ccc2ccccc2c1 (configuration not stated)	0.06% (inactive)
Cc1cc(C)nc(NS(=O)(=O)c2ccc(NC(=O)CSc3nc4ccccc4[nH]3)cc2)n1	0.03% (inactive)
COc1ccccc1/C=C/C=C1\Oc2c(ccc(O)c2CN(C)C)C1=O	5.64% (inactive)
CCOc1cc(N2CCOCC2)c(OCC)cc1NC(=O)CCS(=O)(=O)c1ccc(Cl)cc1	9.02% (inactive)
N#Cc1cccc(NC(=S)Nc2ccccc2)c1	0.03% (inactive)
O=C(Nc1ccc(F)cc1)OCCN1CCN(Cc2ccccc2)CCC1=O	-0.08% (inactive)
CCN(CC)c1ccc(C=Nc2cc(C)ccc2C)c(O)c1	1.34% (inactive)
CCOc1cccc(NC(=O)/C(C#N)=C\c2cn(CC(=O)O)c3ccccc23)c1	0.19% (inactive)
CC1(C)c2[nH]c3ccccc3c2C[C@H]2C(=O)N(Cc3ccc(F)cc3)C(=O)N21	0% (inactive)
CC1(C)CC2CC(C)(CN2CC(=O)C(C#N)c2ccccc2)C1 (configuration not stated)	0.12% (inactive)
